Reference: ChEMBL document CHEMBL1140719, “A Drosophila model to identify polyamine-drug conjugates that target the polyamine transporter in an intact epithelium” (J Med Chem, 2008)

Assays:
[1] = Inhibition of disc eversion in Drosophila melanogaster imaginal disc cells at 18 uM in presence of spermidine; format: functional
Summary of the method: (§1)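 Larvae are Oregon-R, from eggs laid for 24 h at 25 °C on cornmeal medium with bromophenol blue. About 30 leg imaginal discs per culture are cultured 15 h at 25 °C in 1 mL minimal Robb's medium (pH 7.2) with 1 µg/mL 20-hydroxyecdysone and 18 µM compound. Spermidine at 100 µM is added as competitor where stated.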

[2] = test system: polyamine transporter; assay: Ratio of IC50 for polyamine transporter deficient […] cells to IC50 for CHO cells; format: cell-based, Cricetulus griseus; conditions: chinese hamster, polyamine transporter deficient […] cells and CHO cells; read-out: Ratio IC50
Summary of the method: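 The ratio is the IC50 in the polyamine-transport-deficient CHO-MG line (MGBG-resistant after ethylmethanesulfonate mutagenesis) divided by the IC50 in parental CHO cells.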

[3] = Inhibition of disc eversion in Drosophila melanogaster imaginal disc cells at 18 uM; format: functional; summary of the method: as §1
[4] = Cytotoxicity against polyamine transporter deficient […] cells; format: ADME, cell-based; conditions: Cricetulus griseus
[5] = Inhibition of PAT assessed as cytotoxicity against CHO cells; format: cell-based; conditions: Cricetulus griseus
[6] = test system: L1210; assay: Cytotoxicity against mouse L1210 cells; format: functional, cell-based
[7] = Cytotoxicity against Drosophila melanogaster imaginal disc cells by Trypan blue exclusion test; format: cell-based
Summary of the method: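 Oregon-R Drosophila melanogaster leg imaginal discs are dissected in Ringer's with 0.1% BSA and cultured 15 h at 25 °C in minimal Robb's medium (pH 7.2). The medium holds 18 µM conjugate and 1 µg/mL 20-hydroxyecdysone. Viability of noneverted disc cells is then judged by Trypan blue exclusion, with everted control discs for comparison.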

| Compound | inhibition at 18 µM [1] [%] | selectivity ratio [2] | inhibition at 18 µM [3] [%] | IC50 [4] [µM] | IC50 [5] [µM] | IC50 [6] [µM] | Activity [7] |
| --- | --- | --- | --- | --- | --- | --- | --- |
| NCCCCNCc1c2ccccc2cc2ccccc12 | 100 | 1 | 78.4 | 7.6 | 7.7 |  |  |
| CCN(CCCNCCCN)Cc1c2ccccc2cc2ccccc12 | 100 | 0.8 | 88.5 | 4 | 5.3 | 2.2 |  |
| NCCCNCc1c2ccccc2cc2ccccc12 | 100 | 1 | 95.2 | 2.4 | 2.3 | 2.2 |  |
| CCN(CCCCNCCCCN)Cc1c2ccccc2cc2ccccc12 |  | 1 | 5.5 | 21.9 |  |  |  |
| NCCCCNCCCNCc1c2ccccc2cc2ccccc12 | 9.9 | 3.5 | 7.8 | 8.8 | 2.5 | 0.7 |  |
| CCN(CCCN)Cc1c2ccccc2cc2ccccc12 | 90 | 0.9 | 75.7 | 6.6 | 7.7 | 5.1 |  |
| NCCCCNCCCCNCc1c2ccccc2cc2ccccc12 | 8.7 | 148 | 97.6 | 66.7 | 0.45 |  | Toxic |
| NCCCNCCCNCc1c2ccccc2cc2ccccc12 | 100 | 1.8 | 85.4 | 3.4 | 1.9 |  |  |
| NCCCNCCCCNCc1c2ccccc2cc2ccccc12 | 23.8 | 24 | 73.9 | 9.5 | 0.4 | 0.4 | Toxic |
| NCCCCNCCCN [SPERMIDINE] |  |  | 4.8 |  |  |  |  |
